Data as given in ChEMBL document CHEMBL1828575, “Design, synthesis and antiproliferative activities of biarylolefins based on polyhydroxylated and carbohydrate scaffolds” (Eur J Med Chem, 2011).

Assays:
Type in all cases: functional
[1] = tested on: NCI-H322M; experiment: Cytotoxicity against human NCI-H322M cells assessed as cellular growth at 10 uM after 48 hrs by SRB assay
Summary of the method: (§1)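 NCI-60 panel lines grown in RPMI 1640 with 5% FBS and 2 mM L-glutamine. Plated at 5000–40,000 cells/well and preincubated 24 h at 37 °C, 5% CO₂, with time-zero plates fixed in TCA. Compounds, dissolved in DMSO and diluted in medium, were applied for 48 h. Cells were TCA-fixed (10% final for adherent, 16% for suspension) and stained with 0.4% SRB in 1% acetic acid. Dye was solubilised in 10 mM Tris base and read at 515 nm; growth was expressed as a percentage of untreated control.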

[2] = tested on: COLO 205; experiment: Antitumor activity against human COLO205 cells after 48 hrs by SRB assay; conditions: COLO 205, 48 h
Summary of the method: (§2)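 NCI60 panel in RPMI 1640 with 5% FBS and 2 mM L-glutamine. Cells were plated at 5000–40,000/well by doubling time, held 24 h, then time-zero plates were TCA-fixed. Five concentrations (10-fold or half-log dilutions of DMSO stocks) were applied for 48 h at 37 °C, 5% CO2. Cells were fixed with cold TCA (10% final adherent, 16% suspension) and stained with 0.4% SRB. Bound dye was dissolved in 10 mM Tris and read at 515 nm. GI50, TGI and LC50 were calculated per line.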

[3] = tested on: HCT-116; experiment: Antitumor activity against human HCT116 cells after 48 hrs by SRB assay; conditions: HCT-116, 48 h; summary of the method: as §2
[4] = tested on: HCT-116; experiment: Cytotoxicity against human HCT116 cells assessed as cellular growth at 10 uM after 48 hrs by SRB assay
Summary of the method: (§3)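 NCI60 single-dose screen of cells in RPMI 1640 with 5% FBS and 2 mM L-glutamine, preincubated 24 h at 37 °C, 5% CO₂. Cells were then exposed 48 h to compound added from DMSO stock. TCA-fixed, stained with 0.4% SRB in 1% acetic acid, dye solubilised in 10 mM Tris base and read at 515 nm. Growth is given as percent of untreated control.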

[5] = tested on: HOP-62; experiment: Antitumor activity against human HOP62 cells after 48 hrs by SRB assay; conditions: HOP-62, 48 h; summary of the method: as §2
[6] = tested on: SK-MEL-28; experiment: Antitumor activity against human SK-MEL-28 cells after 48 hrs by SRB assay; conditions: SK-MEL-28, 48 h
Summary of the method: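 NCI60 panel cells grown in RPMI 1640 with 5% FBS and 2 mM L-glutamine, plated at 5000–40,000 cells/well and preincubated 24 h at 37 °C, 5% CO₂. Compound was added from DMSO at five concentrations, 10-fold or 1/2 log dilutions, then incubated 48 h.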

[7] = tested on: MDA-MB-231; experiment: Cytotoxicity against human MDA-MB-231 cells assessed as cellular growth at 10 uM after 48 hrs by SRB assay; summary of the method: as §1
[8] = tested on: OVCAR-8; experiment: Antitumor activity against human OVCAR8 cells after 48 hrs by SRB assay; conditions: OVCAR-8, 48 h; summary of the method: as §2
[9] = Cytotoxicity against human NCI60 cells assessed as cellular growth at 10 uM after 48 hrs by SRB assay relative to untreated control; summary of the method: as §1
[10] = tested on: A498; experiment: Antitumor activity against human A498 cells after 48 hrs by SRB assay; conditions: A498, 48 h; summary of the method: as §2
[11] = tested on: MDA-MB-231; experiment: Antitumor activity against human MDA-MB-231 cells after 48 hrs by SRB assay; conditions: MDA-MB-231, 48 h; summary of the method: as §2
[12] = tested on: BT-549; experiment: Antitumor activity against human BT549 cells after 48 hrs by SRB assay; conditions: BT-549, 48 h
Summary of the method: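 NCI60 screen: cells grown in RPMI 1640 with 5% FBS and 2 mM L-glutamine, plated at 5000–40,000 cells/well by doubling time, preincubated 24 h at 37 °C with 5% CO2. Compounds were diluted from DMSO stocks and given for 48 h, at five concentrations for dose response. A time-zero plate was TCA-fixed. Cells were TCA-fixed, stained with 0.4% SRB and read at 515 nm, with growth expressed relative to untreated controls.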

[13] = tested on: SF-295; experiment: Cytotoxicity against human SF295 cells assessed as cellular growth at 10 uM after 48 hrs by SRB assay; summary of the method: as §1
[14] = tested on: MDA-MB-468; experiment: Antitumor activity against human MDA-MB-468 cells after 48 hrs by SRB assay; conditions: MDA-MB-468, 48 h; summary of the method: as §2
[15] = tested on: RPMI-8226; experiment: Cytotoxicity against human RPMI8226 cells assessed as cellular growth at 10 uM after 48 hrs by SRB assay; summary of the method: as §1
[16] = tested on: NCI-H322M; experiment: Antitumor activity against human NCI-H322M cells after 48 hrs by SRB assay; summary of the method: as §2
[17] = tested on: OVCAR-3; experiment: Antitumor activity against human OVCAR3 cells after 48 hrs by SRB assay; conditions: OVCAR-3, 48 h; summary of the method: as §2
[18] = tested on: NCI-H522; experiment: Cytotoxicity against human NCI-H522 cells assessed as cellular growth at 10 uM after 48 hrs by SRB assay; summary of the method: as §1
[19] = tested on: SF-539; experiment: Cytotoxicity against human SF539 cells assessed as cellular growth at 10 uM after 48 hrs by SRB assay; summary of the method: as §1
[20] = tested on: CCRF-CEM; experiment: Cytotoxicity against human CCRF-CEM cells assessed as cellular growth at 10 uM after 48 hrs by SRB assay; summary of the method: as §3
[21] = tested on: COLO 205; experiment: Cytotoxicity against human COLO205 cells assessed as cellular growth at 10 uM after 48 hrs by SRB assay; summary of the method: as §3
[22] = tested on: MDA-MB-435; experiment: Cytotoxicity against human MDA-MB-435 cells assessed as cellular growth at 10 uM after 48 hrs by SRB assay; summary of the method: as §1
[23] = read-out: LC50 (the source's name)
[24] = read-out: pLC50 (the source's name) (converted)

Question: For `COc1ccc(/C(=C2\O[C@@H]([C@H]3COC(C)(C)O3)[C@H]3OC(C)(C)O[C@@H]23)c2cc(OC)c(OC)c(OC)c2)cc1O`, which Activity [1] is on record?
Answer: 91.51%

Question: And the GI50 ([2]; read-out: GI50)?
Answer: 27.3 µM

Question: And the CC50 [2, 23]?
Answer: > 100 µM

Question: What about the TGI ([2]; read-out: TGI) of the same compound?
Answer: 63.7 µM

Question: What about the GI50 ([2]; read-out: pGI50 (converted)) of the same compound?
Answer: 27.5 µM

Question: What about the CC50 [2, 24] of the same compound?
Answer: > 100 µM

Question: What about the TGI ([2]; read-out: pTGI (converted)) of the same compound?
Answer: 63.1 µM

Question: And the GI50 [3]?
Answer: > 100 µM

Question: What about the LC50 (concentration giving 50% net cell kill) [3] of the same compound?
Answer: > 100 µM

Question: What about the TGI [3] of the same compound?
Answer: > 100 µM

Question: What about the Activity [4] of the same compound?
Answer: 78.08%

Question: What about the GI50 [5] of the same compound?
Answer: 10.9 µM

Question: What about the TGI [5] of the same compound?
Answer: 34.7 µM

Question: And the CC50 [5, 23]?
Answer: > 100 µM

Question: And the LC50 (50% lethal concentration) [6]?
Answer: > 100 µM

Question: What about the GI50 ([6]; read-out: GI50) of the same compound?
Answer: 10.6 µM

Question: What about the TGI ([6]; read-out: TGI) of the same compound?
Answer: > 100 µM

Question: What about the GI50 ([6]; read-out: pGI50 (converted)) of the same compound?
Answer: 10.5 µM

Question: What about the CC50 [6, 24] of the same compound?
Answer: > 100 µM

Question: What about the TGI ([6]; read-out: pTGI) of the same compound?
Answer: > 100 µM

Question: What about the Activity [7] of the same compound?
Answer: 54.45%

Question: And the GI50 ([8]; read-out: GI50)?
Answer: 6.56 µM

Question: What about the CC50 [8, 23] of the same compound?
Answer: > 100 µM

Question: What about the TGI ([8]; read-out: TGI) of the same compound?
Answer: > 100 µM

Question: And the GI50 ([8]; read-out: pGI50 (converted))?
Answer: 8.51 µM

Question: What about the CC50 [8, 24] of the same compound?
Answer: > 100 µM

Question: And the TGI ([8]; read-out: pTGI)?
Answer: > 100 µM

Question: What about the Activity [9] of the same compound?
Answer: 66%

Question: And the GI50 ([10]; read-out: GI50)?
Answer: 32.1 µM

Question: And the CC50 [10, 23]?
Answer: > 100 µM

Question: What about the TGI ([10]; read-out: TGI) of the same compound?
Answer: 97.4 µM

Question: And the GI50 ([10]; read-out: pGI50 (converted))?
Answer: 32.4 µM

Question: What about the CC50 [10, 24] of the same compound?
Answer: > 100 µM

Question: And the TGI ([10]; read-out: pTGI (converted))?
Answer: 97.7 µM

Question: And the GI50 [11]?
Answer: 6.28 µM

Question: And the TGI [11]?
Answer: 69.7 µM

Question: What about the CC50 [11, 23] of the same compound?
Answer: > 100 µM

Question: And the CC50 [12, 23]?
Answer: > 100 µM

Question: And the CC50 [12, 24]?
Answer: > 100 µM

Question: And the Activity [13]?
Answer: 77.57%

Question: And the GI50 ([14]; read-out: GI50)?
Answer: 17.8 µM

Question: What about the CC50 [14, 23] of the same compound?
Answer: > 100 µM

Question: And the TGI ([14]; read-out: TGI)?
Answer: 63.6 µM

Question: What about the GI50 ([14]; read-out: pGI50 (converted)) of the same compound?
Answer: 25.7 µM

Question: What about the CC50 [14, 24] of the same compound?
Answer: > 100 µM

Question: And the TGI ([14]; read-out: pTGI (converted))?
Answer: 63.1 µM

Question: What about the Activity [15] of the same compound?
Answer: 36.38%

Question: And the GI50 ([16]; read-out: GI50)?
Answer: 9.6 µM

Question: And the CC50 [16, 23]?
Answer: > 100 µM

Question: And the TGI ([16]; read-out: TGI)?
Answer: > 100 µM

Question: What about the GI50 ([16]; read-out: pGI50 (converted)) of the same compound?
Answer: 9.55 µM

Question: What about the CC50 [16, 24] of the same compound?
Answer: > 100 µM

Question: And the TGI ([16]; read-out: pTGI)?
Answer: > 100 µM

Question: And the GI50 [17]?
Answer: 2.39 µM

Question: What about the TGI [17] of the same compound?
Answer: 5.67 µM

Question: What about the CC50 [17, 23] of the same compound?
Answer: 21.7 µM

Question: And the Activity [18]?
Answer: 51.79%

Question: And the Activity [19]?
Answer: 21.53%

Question: And the Activity [20]?
Answer: 60.8%

Question: And the Activity [21]?
Answer: 120.67%

Question: And the Activity [22]?
Answer: -10.2%
